pIC50: −log10 of the molar value.
What was measured:
[1] = target: T1, Phosphatidylinositol 4,5-bisphosphate 3-kinase catalytic subunit alpha isoform (Homo sapiens, UniProt P42336, H1047R); experiment: Inhibition of PI3K […] H1047R mutant-mediated PKB phosphorylation at Ser473 in human HCT116 cells after 15 mins by immunoblot analysis; format: cell-based, HCT-116
Procedure, shortened: (§1)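 HCT-116 cells in MEM alpha with 10% FBS and penicillin/streptomycin, seeded, grown 1 day, then starved overnight serum-free. Inhibitor in DMSO (0.1% final) at varying concentrations for 15 min, then 500 nM insulin for 5 min. Lysates immunoblotted for phospho-PKB at Ser473 or Thr308.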

[2] = Terminal half life in CD1 mouse at 10 mg/kg, ip; format: ADME, organism-based; design: dose 10 mg/kg, route intraperitoneal; conditions: in vivo, read-out: beta t1/2 (converted)
Procedure, shortened: (§2)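 Age-matched specific pathogen-free male CD-1 mice; single 10 mg/kg i.p. dose in 5% DMSO, 45% PEG-400, 20% 2-hydroxypropyl-β-cyclodextrin, 30% water. Blood sampled at multiple times post-dose; plasma taken after centrifugation (10 min, 6000 rpm, 20 °C). Plasma analysed by LC-MS/MS; parameters from non-compartmental analysis.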

[3] = Inhibition of DNA-PK
[4] = AUC (0 to infinity) in CD1 mouse at 10 mg/kg, ip; format: ADME, organism-based; design: time infinity, dose 10 mg/kg, route intraperitoneal; conditions: plasma; procedure, shortened: as §2
[5] = target: Mitogen-activated protein kinase 14 (Homo sapiens) (UniProt Q16539); experiment: Inhibition of p38alpha assessed as residual activity at 10 uM
[6] = target: Phosphatidylinositol 4,5-bisphosphate 3-kinase catalytic subunit beta isoform (Homo sapiens, UniProt P42338); experiment: Inhibition of recombinant PI3K p110beta using L-alpha-phosphatidylinositol as substrate and [gamma33P]ATP after 60 mins by thin layer chromatographic technique
Procedure, shortened: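 In-house recombinant enzyme (0.1 µg) with L-α-phosphatidylinositol in 40 mM Tris-HCl pH 7.4, 200 mM NaCl, 1 mM EDTA; DMSO 1% final. Started with 5 mM MgCl₂, 100 µM ATP plus [γ-³³P]ATP; 1 h at room temperature, stopped with 1 M HCl. Lipids extracted, separated by TLC, phosphorimaged. Nine inhibitor concentrations; two experiments, IC50 averaged.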

[7] = target: Misshapen-like kinase 1 (Homo sapiens) (UniProt Q8N4C8); experiment: Inhibition of MINK1 assessed as residual activity at 10 uM
[8] = test system: HCT-116; experiment: Antitumor activity against human HCT116 cells xenografted in Rag1knockout mouse assessed as tumor growth delay at 40 mg/kg, ip QD measured on day 7 relative to untreated control; format: functional; conditions: route intraperitoneal
Procedure, shortened: (§3)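 Male Rag1−/− mice (age-matched, SPF) inoculated s.c. with 5 × 10⁶ HCT-116 cells in PBS. Dosing started at ~150 mm³ tumours: q.d. i.p. in 7.5% DMSO, 42.5% PEG-400, 20% 2-hydroxypropyl-β-cyclodextrin, 30% water; controls received vehicle. Volume = (L × w²) × π/6, measured three times weekly; bodyweight daily. Treatment stopped if mean weight loss >15%; 1-way ANOVA with Holm–Sidak.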

[9] = test system: Mus musculus; experiment: Toxicity in NIH3 mouse xenografted with human SKOV3 cells assessed as body weight loss at 30 mg/kg, ip QD administered for 14 days; format: organism-based, SK-OV-3; design: dose 30 mg/kg, route intraperitoneal; conditions: in vivo, 336 h
Procedure, shortened: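 Female NIH III nude mice (age-matched, SPF) inoculated s.c. with 5 × 10⁶ SK-OV-3 cells in PBS. Dosing from ~150 mm³ tumours, 30 mg/kg i.p. q.d. for 14 days in 7.5% DMSO/42.5% PEG-400/20% 2-hydroxypropyl-β-cyclodextrin/30% water; vehicle controls. Volume (L × w²) × π/6 three times weekly; bodyweight daily; culled above 20% weight loss; 1-way ANOVA, Holm–Sidak.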

[10] = target: Ribosomal protein S6 kinase alpha-1 (Homo sapiens) (UniProt Q15418); experiment: Inhibition of RSK1 assessed as residual activity at 10 uM
[11] = target: T1, Phosphatidylinositol 4,5-bisphosphate 3-kinase catalytic subunit alpha isoform; experiment: Inhibition of recombinant PI3K p110alpha H1047R mutant using L-alpha-phosphatidylinositol as substrate and [gamma33P]ATP after 60 mins by thin layer chromatographic technique
[12] = target: Phosphatidylinositol 4,5-bisphosphate 3-kinase catalytic subunit alpha isoform (Homo sapiens, UniProt P42336, E545K); experiment: Inhibition of recombinant PI3K p110alpha E545K mutant using L-alpha-phosphatidylinositol as substrate and [gamma33P]ATP after 60 mins by thin layer chromatographic technique
[13] = Cytotoxicity against human NZOV9 cells harboring PI3K p110alpha Y1021C mutant assessed as inhibition of [3H]thymidine incorporation measured after 5 days; format: functional, cell-based
Procedure, shortened: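 Early-passage lines grown in α-MEM with insulin, transferrin, selenite and 5% FBS. Wells seeded with 1000 cells; inhibitor in dilution steps up to a maximum of 20. Five days under 5% O₂/5% CO₂/90% N₂, ³H-thymidine added for the last 6 h. Duplicates per dose; fit y = y₀ + ae^−bx; IC50 = 50% reduction in incorporation.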

[14] = target: T1, Phosphatidylinositol 4,5-bisphosphate 3-kinase catalytic subunit alpha isoform; experiment: Inhibition of PI3K […] H1047R mutant-mediated PKB phosphorylation at Thr308 in human HCT116 cells after 15 mins by immunoblot analysis; format: cell-based, HCT-116; procedure, shortened: as §1
[15] = test system: Mus musculus; experiment: Toxicity in Rag1 knockout mouse xenografted with human HCT116 cells assessed as body weight loss at 40 mg/kg, ip QD measured on day 7 relative to untreated control; format: organism-based, HCT-116; design: dose 40 mg/kg, route intraperitoneal; conditions: in vivo; procedure, shortened: as §3
[16] = target: Insulin receptor (Homo sapiens) (UniProt P06213); experiment: Inhibition of IR assessed as residual activity at 10 uM

T1 sequence (P42336 whole entry H1047R, canonical isoform): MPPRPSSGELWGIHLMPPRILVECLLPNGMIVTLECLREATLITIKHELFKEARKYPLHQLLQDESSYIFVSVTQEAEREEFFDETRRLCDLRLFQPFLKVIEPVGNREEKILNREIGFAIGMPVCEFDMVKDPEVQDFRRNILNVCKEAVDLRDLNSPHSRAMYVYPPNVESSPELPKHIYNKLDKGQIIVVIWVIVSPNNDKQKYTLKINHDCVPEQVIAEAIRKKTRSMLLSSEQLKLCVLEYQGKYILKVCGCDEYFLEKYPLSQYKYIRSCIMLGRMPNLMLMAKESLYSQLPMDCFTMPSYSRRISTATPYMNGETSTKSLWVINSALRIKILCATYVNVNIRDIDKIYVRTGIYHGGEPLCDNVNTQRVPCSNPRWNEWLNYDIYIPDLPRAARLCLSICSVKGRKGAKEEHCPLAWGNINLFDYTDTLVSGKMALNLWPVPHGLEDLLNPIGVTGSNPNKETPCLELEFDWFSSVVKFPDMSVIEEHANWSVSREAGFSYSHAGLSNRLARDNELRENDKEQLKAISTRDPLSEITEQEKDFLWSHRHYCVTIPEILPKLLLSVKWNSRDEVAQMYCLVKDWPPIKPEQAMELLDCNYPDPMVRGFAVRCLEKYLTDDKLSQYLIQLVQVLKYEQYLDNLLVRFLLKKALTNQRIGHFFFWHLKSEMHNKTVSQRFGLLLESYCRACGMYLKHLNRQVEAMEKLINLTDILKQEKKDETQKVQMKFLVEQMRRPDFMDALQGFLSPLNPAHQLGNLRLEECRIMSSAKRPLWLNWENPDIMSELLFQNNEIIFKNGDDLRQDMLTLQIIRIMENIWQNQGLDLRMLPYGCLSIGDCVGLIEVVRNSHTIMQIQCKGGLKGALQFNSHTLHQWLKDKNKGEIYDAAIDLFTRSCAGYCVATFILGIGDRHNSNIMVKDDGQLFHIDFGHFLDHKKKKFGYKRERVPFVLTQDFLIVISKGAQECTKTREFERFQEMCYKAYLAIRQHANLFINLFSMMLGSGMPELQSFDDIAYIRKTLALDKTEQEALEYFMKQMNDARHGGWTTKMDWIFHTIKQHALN
Misshapen-like kinase 1 (Homo sapiens), sequence (Q8N4C8 whole entry, looked up): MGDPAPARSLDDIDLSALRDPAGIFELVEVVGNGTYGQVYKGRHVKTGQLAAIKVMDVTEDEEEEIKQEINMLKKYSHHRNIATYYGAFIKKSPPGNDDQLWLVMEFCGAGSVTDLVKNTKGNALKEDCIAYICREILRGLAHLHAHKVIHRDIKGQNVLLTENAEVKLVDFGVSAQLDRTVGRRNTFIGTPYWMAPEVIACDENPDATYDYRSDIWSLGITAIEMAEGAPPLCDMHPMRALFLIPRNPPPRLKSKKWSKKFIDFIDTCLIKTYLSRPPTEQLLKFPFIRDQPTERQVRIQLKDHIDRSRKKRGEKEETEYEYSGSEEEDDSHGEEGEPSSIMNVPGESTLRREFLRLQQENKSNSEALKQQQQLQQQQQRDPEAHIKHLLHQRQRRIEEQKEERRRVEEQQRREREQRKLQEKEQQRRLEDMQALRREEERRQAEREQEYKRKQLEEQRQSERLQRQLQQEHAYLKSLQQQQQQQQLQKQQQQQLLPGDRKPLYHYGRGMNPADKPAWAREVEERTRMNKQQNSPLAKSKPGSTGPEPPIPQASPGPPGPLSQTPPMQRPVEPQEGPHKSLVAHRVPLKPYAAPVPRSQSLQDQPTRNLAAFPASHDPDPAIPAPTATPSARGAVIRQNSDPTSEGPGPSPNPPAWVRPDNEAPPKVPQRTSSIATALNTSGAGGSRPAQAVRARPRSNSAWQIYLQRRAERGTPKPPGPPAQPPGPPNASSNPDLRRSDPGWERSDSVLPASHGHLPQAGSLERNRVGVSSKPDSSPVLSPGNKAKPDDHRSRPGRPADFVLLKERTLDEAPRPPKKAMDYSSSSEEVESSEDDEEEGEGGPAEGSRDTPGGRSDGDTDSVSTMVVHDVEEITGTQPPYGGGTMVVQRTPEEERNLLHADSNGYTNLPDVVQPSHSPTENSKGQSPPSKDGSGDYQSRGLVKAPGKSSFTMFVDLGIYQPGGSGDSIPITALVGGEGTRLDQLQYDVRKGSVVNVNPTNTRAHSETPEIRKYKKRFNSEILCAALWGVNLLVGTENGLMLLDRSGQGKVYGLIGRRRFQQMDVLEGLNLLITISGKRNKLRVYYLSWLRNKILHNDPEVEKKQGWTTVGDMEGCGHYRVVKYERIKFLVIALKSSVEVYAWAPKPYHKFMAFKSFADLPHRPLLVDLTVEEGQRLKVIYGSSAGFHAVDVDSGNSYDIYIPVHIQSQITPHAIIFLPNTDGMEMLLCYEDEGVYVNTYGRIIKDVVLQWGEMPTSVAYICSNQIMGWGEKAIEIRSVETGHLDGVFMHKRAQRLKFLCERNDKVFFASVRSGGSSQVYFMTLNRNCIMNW
Ribosomal protein S6 kinase alpha-1 (Homo sapiens), sequence (Q15418 whole entry, canonical isoform): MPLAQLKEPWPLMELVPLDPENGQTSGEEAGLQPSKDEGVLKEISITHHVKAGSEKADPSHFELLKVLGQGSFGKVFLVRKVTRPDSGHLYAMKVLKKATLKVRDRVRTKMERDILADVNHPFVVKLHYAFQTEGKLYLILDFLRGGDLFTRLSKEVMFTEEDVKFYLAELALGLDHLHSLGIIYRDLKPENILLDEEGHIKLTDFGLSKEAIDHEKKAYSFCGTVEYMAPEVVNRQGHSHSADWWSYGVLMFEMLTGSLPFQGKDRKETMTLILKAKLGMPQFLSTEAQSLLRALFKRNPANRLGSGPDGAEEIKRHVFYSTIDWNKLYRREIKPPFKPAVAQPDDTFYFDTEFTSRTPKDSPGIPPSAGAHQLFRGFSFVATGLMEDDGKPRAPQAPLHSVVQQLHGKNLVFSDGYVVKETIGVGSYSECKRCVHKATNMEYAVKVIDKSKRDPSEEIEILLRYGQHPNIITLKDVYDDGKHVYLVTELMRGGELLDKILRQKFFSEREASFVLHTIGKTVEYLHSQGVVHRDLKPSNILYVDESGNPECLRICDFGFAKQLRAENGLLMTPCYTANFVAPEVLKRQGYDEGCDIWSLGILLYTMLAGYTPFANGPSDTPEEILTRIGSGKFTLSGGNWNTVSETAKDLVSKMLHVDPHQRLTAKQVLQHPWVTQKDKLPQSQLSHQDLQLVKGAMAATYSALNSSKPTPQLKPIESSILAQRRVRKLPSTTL
Phosphatidylinositol 4,5-bisphosphate 3-kinase catalytic subunit beta isoform, sequence (P42338 whole entry, canonical isoform): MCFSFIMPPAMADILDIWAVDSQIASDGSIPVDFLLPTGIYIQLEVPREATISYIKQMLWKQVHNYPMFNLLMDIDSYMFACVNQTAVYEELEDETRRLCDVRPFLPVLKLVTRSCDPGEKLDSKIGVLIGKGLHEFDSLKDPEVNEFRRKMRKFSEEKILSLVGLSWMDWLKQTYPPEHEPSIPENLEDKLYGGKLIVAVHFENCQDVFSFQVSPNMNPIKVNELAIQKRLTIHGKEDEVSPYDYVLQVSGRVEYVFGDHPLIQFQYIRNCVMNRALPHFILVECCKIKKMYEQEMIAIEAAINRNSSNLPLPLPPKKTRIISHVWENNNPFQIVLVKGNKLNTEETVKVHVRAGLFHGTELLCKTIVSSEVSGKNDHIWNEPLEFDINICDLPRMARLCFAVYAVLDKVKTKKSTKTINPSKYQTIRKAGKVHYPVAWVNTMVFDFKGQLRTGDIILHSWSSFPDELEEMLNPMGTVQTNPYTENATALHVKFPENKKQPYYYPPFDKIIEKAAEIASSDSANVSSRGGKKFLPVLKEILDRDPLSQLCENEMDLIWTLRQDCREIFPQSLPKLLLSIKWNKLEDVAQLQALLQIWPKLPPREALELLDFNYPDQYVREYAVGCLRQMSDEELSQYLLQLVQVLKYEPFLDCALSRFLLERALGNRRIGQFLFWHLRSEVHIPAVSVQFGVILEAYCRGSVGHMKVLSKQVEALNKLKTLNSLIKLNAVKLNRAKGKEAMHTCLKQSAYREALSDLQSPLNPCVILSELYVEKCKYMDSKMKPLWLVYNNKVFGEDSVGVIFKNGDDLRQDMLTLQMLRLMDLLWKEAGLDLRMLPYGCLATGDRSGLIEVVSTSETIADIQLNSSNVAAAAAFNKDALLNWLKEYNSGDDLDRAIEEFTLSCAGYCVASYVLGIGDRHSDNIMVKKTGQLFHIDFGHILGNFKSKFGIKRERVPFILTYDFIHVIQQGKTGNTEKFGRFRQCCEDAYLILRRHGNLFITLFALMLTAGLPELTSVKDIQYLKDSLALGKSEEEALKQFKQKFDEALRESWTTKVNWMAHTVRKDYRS
Mitogen-activated protein kinase 14 (Homo sapiens), sequence (Q16539 whole entry, canonical isoform): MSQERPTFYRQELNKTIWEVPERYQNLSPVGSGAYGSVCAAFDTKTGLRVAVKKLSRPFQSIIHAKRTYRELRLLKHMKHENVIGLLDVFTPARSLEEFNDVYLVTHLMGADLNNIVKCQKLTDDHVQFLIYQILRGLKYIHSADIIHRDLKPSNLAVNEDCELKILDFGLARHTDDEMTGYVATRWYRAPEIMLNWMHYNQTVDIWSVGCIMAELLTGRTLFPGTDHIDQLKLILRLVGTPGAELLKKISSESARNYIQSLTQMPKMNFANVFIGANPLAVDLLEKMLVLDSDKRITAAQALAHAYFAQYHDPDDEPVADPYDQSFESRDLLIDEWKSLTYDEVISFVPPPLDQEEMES
Phosphatidylinositol 4,5-bisphosphate 3-kinase catalytic subunit alpha isoform (Homo sapiens, UniProt P42336, E545K), sequence (P42336 whole entry E545K, canonical isoform): as the sequence (P42336 whole entry H1047R, canonical isoform) above, with E545K, R1047H counted along it

pIC50 [1]: 7.09
half-life [2]: 1.13 h
pIC50 [3]: 9.52
AUC(0-inf) [4]: 3.16 µM·h
Activity [5]: 13%
pIC50 [6]: 7.29
Activity [7]: 2%
Activity [10]: 5%
pIC50 [11]: 9.10
pIC50 [12]: 9.10
pIC50 [14]: 7.31
Activity [16]: 14%
SMILES: Cc1ccc([N+](=O)[O-])cc1S(=O)(=O)N(CCO)/N=C/c1cnn2ccc(C#N)cc12
Activity [8]: 43.8%
Activity [9]: 20%
pIC50 [13]: 6.85
Activity [15]: > 15%

From ChEMBL document CHEMBL1926530, “Novel pyrazolo[1,5-a]pyridines as p110α-selective PI3 kinase inhibitors: Exploring the benzenesulfonohydrazide SAR” (Bioorg Med Chem, 2012)
